# Assay results: ChEMBL document CHEMBL5316332 (J Med Chem, 2023)
# Active and inactive are the calls of the source. The rule behind the calls is not given here.
# Test system: not listed separately
# Test: Inhibition of BMP signalling pathway in BMP2-stimulated human HEK293T cells expressing BRE and luciferase reporter assessed as inhibition of luciferase transactivation by measuring BRE-reporter activity preincubated for 30 mins followed by BMP2 stimulation and measured after 6 hrs by Bright-GLO mediated luciferase assay
# Type: cell-based
# Settings: HEK-293T
# Method in brief: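 293T cells stably carrying a BMP-responsive-element luciferase reporter, 2 × 10^4 per well, attached overnight in phenol-red-free DMEM with 2 mM glycine and 2% heat-inactivated FBS. Pretreated 30 min with inhibitor, then 5 ng/mL BMP2 for 6 h. Bright-Glo luminescence read; IC50 by nonlinear regression.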
row,IC50 [nM],SMILES
1,82,c1ccc2c(-c3cnn4cc(-c5ccc(N6CCNCC6)cc5)cnc34)ccnc2c1
2,29800,Cn1c(-c2ccc3cnccc3c2)nc2ccc(C(=O)NCc3cccc(C(N)=O)c3)cc21
3,8720,COc1cnc(Nc2cccc(S(N)(=O)=O)c2)nc1N1CCN(c2ccccc2)CC1

# Test system: HUVEC
# Test: Inhibition of BMP signalling pathway in BMP9-stimulated human HUVEC cells assessed as decrease in SMAD5 phosphorylation at 25 uM preincubated for 30 mins followed by BMP2 stimulation and measured after 15 mins by Western blot analysis
# Type: cell-based
# Settings: time 45.0 min
# Method in brief: (§1)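 HUVECs, about 3 × 10^5 per well, starved overnight in Kaighn's F-12 with 0.5% FBS and 30 μg/mL endothelial cell growth supplement. Pretreated 30 min with inhibitor, then stimulated with 0.5 ng/mL BMP9. Lysed in M-PER with protease and phosphatase inhibitors. Western blot for pSMAD1/5, SMAD1 and SMAD5, quantified by densitometry.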
row,SMILES,inhibition
1,c1ccc2c(-c3cnn4cc(-c5ccc(N6CCNCC6)cc5)cnc34)ccnc2c1,Active
2,COc1cnc(Nc2cccc(S(N)(=O)=O)c2)nc1N1CCN(c2ccccc2)CC1,Active

# Biological target: T1, Bone morphogenetic protein receptor type-2 (Homo sapiens, UniProt Q13873)
# T1 sequence (Q13873 whole entry): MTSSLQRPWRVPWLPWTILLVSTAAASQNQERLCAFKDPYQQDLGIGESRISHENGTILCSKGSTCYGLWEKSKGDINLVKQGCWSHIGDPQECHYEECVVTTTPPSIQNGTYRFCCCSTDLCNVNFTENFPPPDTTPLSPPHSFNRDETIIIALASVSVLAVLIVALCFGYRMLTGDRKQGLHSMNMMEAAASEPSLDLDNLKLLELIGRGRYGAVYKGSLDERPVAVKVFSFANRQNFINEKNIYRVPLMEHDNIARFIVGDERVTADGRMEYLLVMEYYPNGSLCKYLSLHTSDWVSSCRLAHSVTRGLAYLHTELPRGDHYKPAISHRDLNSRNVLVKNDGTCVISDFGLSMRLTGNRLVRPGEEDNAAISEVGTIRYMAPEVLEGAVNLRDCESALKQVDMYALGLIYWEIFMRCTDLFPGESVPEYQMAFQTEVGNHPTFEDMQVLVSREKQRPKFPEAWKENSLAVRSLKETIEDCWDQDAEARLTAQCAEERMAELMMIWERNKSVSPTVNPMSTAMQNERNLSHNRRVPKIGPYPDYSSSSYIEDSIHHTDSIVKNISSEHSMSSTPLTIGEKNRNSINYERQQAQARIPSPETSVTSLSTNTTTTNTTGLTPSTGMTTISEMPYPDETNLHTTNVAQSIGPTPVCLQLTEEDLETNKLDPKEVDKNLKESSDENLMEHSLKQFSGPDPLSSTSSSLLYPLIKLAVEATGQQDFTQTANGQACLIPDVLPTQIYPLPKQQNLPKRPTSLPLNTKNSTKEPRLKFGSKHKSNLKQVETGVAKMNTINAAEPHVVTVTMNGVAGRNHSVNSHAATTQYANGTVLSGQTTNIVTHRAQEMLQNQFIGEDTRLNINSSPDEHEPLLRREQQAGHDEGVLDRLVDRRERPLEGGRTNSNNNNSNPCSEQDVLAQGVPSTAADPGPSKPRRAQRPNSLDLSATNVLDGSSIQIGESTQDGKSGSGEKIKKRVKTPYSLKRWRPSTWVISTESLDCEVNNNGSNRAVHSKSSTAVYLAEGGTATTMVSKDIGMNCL
# Test: Inhibition of recombinant C-terminal 6His-tagged human BMPR2 (188 to 517 residues) expressed in Escherichia coli Rosetta assessed as apparent inhibition constant using ATP as substrate incubated for 30 mins by Morrison plot analysis
# Settings: read-out: Ki(app)
# Method in brief: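 Purified His-tagged BMPR2 kinase domain with no peptide substrate (intrinsic ATPase). 10 μM ATP, 0.02% Tween-20, kinase buffer, 50 μL, enzyme level optimized for initial-velocity conditions. 30 min at 30 °C. Leftover ATP read by Kinase-Glo luminescence, with no-kinase controls. Kiapp from a modified Morrison equation fitted to normalized fractional activity, assuming no specific inhibition mode.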
row,Ki [nM],SMILES
1,5,CCOc1cnc(Nc2cccc(S(N)(=O)=O)c2)nc1N1CCN(c2ccccc2)C(=O)C1
2,> 1000,CNC(=O)[C@@H]1CC[C@@H](n2c(-c3cccc(Cl)c3)nc3ccc(C(=O)NCc4cccc(C(N)=O)c4)cc32)C1
3,> 200,CC(C)Oc1cnc(Nc2cccc(S(N)(=O)=O)c2)nc1N1CCN(c2ccccc2)C(=O)C1
4,118,COc1cnc(Nc2cccc(S(N)(=O)=O)c2)nc1N1CCN(c2ccccc2)C(C)C1 (stereo unspecified)
5,220,COc1cnc(Nc2cccc(S(N)(=O)=O)c2)nc1N1CCN(c2ccccc2)CC12CC2
6,39,CNC(=O)[C@@H]1CC[C@@H](n2c(-c3ccc4cnccc4c3)nc3ccc(C(=O)NCc4ccccc4)cc32)C1
7,220,COc1cnc(Nc2cccc(S(N)(=O)=O)c2)nc1N1CC2CCC(C1)N2c1ccccc1
8,88,COc1cnc(Nc2cccc(S(N)(=O)=O)c2)nc1N1CCN(c2ccccc2)CC1C (stereo unspecified)
9,> 1000,CNC(=O)[C@@H]1CC[C@@H](n2c(-c3cc(Cl)cc(Cl)c3)nc3ccc(C(=O)NCc4cccc(C(N)=O)c4)cc32)C1
10,22,Cn1c(-c2ccc3cnccc3c2)nc2ccc(C(=O)NCc3cccc(C(N)=O)c3)cc21
11,40,COc1cnc(Nc2cccc(S(N)(=O)=O)c2)nc1N1CCN(c2ccccc2)CC1

# Biological target: TGF-beta receptor type-2 (Homo sapiens, UniProt P37173)
# Test: Inhibition of TGFBR2 (unknown origin) by LanthaScreen TR-FRET assay
# Settings: not given
# Method in brief: (§2)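 Outsourced SelectScreen profiling using a LanthaScreen TR-FRET binding format, in which a tight-binding tracer is displaced from the kinase.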
# TGF-beta receptor type-2, sequence (P37173 whole entry): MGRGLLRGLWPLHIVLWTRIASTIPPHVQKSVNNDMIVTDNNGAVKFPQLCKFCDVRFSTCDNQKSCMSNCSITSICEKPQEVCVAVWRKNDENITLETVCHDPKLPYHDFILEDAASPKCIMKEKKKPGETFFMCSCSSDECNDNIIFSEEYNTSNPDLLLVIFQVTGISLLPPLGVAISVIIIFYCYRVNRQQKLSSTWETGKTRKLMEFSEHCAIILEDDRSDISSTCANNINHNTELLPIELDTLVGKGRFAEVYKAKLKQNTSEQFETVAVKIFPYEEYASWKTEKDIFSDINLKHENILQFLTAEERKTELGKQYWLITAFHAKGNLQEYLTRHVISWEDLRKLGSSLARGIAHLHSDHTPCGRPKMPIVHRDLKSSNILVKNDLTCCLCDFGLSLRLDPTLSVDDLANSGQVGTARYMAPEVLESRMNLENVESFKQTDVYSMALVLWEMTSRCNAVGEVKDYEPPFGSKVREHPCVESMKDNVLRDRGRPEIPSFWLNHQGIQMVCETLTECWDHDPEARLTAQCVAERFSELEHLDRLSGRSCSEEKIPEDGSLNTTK
row,IC50 [nM],SMILES
1,4.2,c1ccc2c(-c3cnn4cc(-c5ccc(N6CCNCC6)cc5)cnc34)ccnc2c1

# Test system: not listed separately
# Test: Metabolic stability in mouse liver microsomes assessed as intrinsic clearance per mg of protein at 2 uM and mesured upto 60 mins in presence of NADPH by UHPLC-MS analysis
# Type: ADME, Microsome
# Settings: microsomes, 1 h, 2 µM
row,microsomal intrinsic clearance [µL/min/mg],SMILES
1,79,CCOc1cnc(Nc2cccc(S(N)(=O)=O)c2)nc1N1CCN(c2ccccc2)C(=O)C1
2,220,COc1cnc(Nc2cccc(S(N)(=O)=O)c2)nc1N1CCN(c2ccccc2)C(C)C1 (stereo unspecified)
3,233,COc1cnc(Nc2cccc(S(N)(=O)=O)c2)nc1N1CCN(c2ccccc2)CC1C (stereo unspecified)
4,99,Cn1c(-c2ccc3cnccc3c2)nc2ccc(C(=O)NCc3cccc(C(N)=O)c3)cc21
5,120,COc1cnc(Nc2cccc(S(N)(=O)=O)c2)nc1N1CCN(c2ccccc2)CC1

# Biological target: Receptor-interacting serine/threonine-protein kinase 2 (Homo sapiens, UniProt O43353)
# Test: Inhibition of RIPK2 (unknown origin) incubated for 30 mins in presence of [gamma33P]ATP by microplate reader analysis
# Settings: not given
# Receptor-interacting serine/threonine-protein kinase 2, sequence (O43353 whole entry): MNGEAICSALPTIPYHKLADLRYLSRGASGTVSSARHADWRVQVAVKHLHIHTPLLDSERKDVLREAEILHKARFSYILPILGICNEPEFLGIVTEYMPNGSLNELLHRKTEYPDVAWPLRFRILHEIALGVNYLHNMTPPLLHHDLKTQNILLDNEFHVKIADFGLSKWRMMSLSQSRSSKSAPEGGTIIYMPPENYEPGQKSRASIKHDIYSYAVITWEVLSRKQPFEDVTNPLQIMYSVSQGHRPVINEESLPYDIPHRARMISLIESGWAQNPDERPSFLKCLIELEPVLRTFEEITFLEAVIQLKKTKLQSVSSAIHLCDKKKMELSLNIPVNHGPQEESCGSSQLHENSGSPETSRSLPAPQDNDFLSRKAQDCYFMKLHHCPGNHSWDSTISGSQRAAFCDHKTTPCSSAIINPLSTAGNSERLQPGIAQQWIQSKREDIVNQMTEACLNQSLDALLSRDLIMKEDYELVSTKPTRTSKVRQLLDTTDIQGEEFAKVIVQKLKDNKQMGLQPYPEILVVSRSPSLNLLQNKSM
row,IC50 [nM],SMILES
1,25,c1ccc2c(-c3cnn4cc(-c5ccc(N6CCNCC6)cc5)cnc34)ccnc2c1

# Test system: not listed separately
# Test: Metabolic stability in mouse liver microsomes assessed as half life at 2 uM and mesured upto 60 mins in presence of NADPH by UHPLC-MS analysis
# Type: ADME, Microsome
# Settings: microsomes, 1 h, 2 µM
row,t1/2 [min],SMILES
1,18,CCOc1cnc(Nc2cccc(S(N)(=O)=O)c2)nc1N1CCN(c2ccccc2)C(=O)C1
2,6,COc1cnc(Nc2cccc(S(N)(=O)=O)c2)nc1N1CCN(c2ccccc2)C(C)C1 (stereo unspecified)
3,6,COc1cnc(Nc2cccc(S(N)(=O)=O)c2)nc1N1CCN(c2ccccc2)CC1C (stereo unspecified)
4,14,Cn1c(-c2ccc3cnccc3c2)nc2ccc(C(=O)NCc3cccc(C(N)=O)c3)cc21
5,12,COc1cnc(Nc2cccc(S(N)(=O)=O)c2)nc1N1CCN(c2ccccc2)CC1

# Test system: not listed separately
# Test: Metabolic stability in human liver microsomes assessed as half life at 2 uM and mesured upto 60 mins in presence of NADPH by UHPLC-MS analysis
# Type: ADME, Microsome
# Settings: microsomes, 1 h, 2 µM
row,t1/2 [min],SMILES
1,73,CCOc1cnc(Nc2cccc(S(N)(=O)=O)c2)nc1N1CCN(c2ccccc2)C(=O)C1
2,60,COc1cnc(Nc2cccc(S(N)(=O)=O)c2)nc1N1CCN(c2ccccc2)C(C)C1 (stereo unspecified)
3,79,COc1cnc(Nc2cccc(S(N)(=O)=O)c2)nc1N1CCN(c2ccccc2)CC1C (stereo unspecified)
4,69,Cn1c(-c2ccc3cnccc3c2)nc2ccc(C(=O)NCc3cccc(C(N)=O)c3)cc21
5,77,COc1cnc(Nc2cccc(S(N)(=O)=O)c2)nc1N1CCN(c2ccccc2)CC1

# Test system: HUVEC
# Test: Inhibition of BMP signalling pathway in BMP9-stimulated human HUVEC cells assessed as decrease in SMAD1 phosphorylation at 25 uM preincubated for 30 mins followed by BMP2 stimulation and measured after 15 mins by Western blot analysis
# Type: cell-based
# Settings: time 45.0 min
# Method in brief: as §1
row,SMILES,inhibition
1,c1ccc2c(-c3cnn4cc(-c5ccc(N6CCNCC6)cc5)cnc34)ccnc2c1,Active
2,COc1cnc(Nc2cccc(S(N)(=O)=O)c2)nc1N1CCN(c2ccccc2)CC1,Active

# Test system: not listed separately
# Test: Metabolic stability in human liver microsomes assessed as intrinsic clearance per mg of protein at 2 uM and mesured upto 60 mins in presence of NADPH by UHPLC-MS analysis
# Type: ADME, Microsome
# Settings: microsomes, 1 h, 2 µM
row,microsomal intrinsic clearance [µL/min/mg],SMILES
1,19,CCOc1cnc(Nc2cccc(S(N)(=O)=O)c2)nc1N1CCN(c2ccccc2)C(=O)C1
2,23,COc1cnc(Nc2cccc(S(N)(=O)=O)c2)nc1N1CCN(c2ccccc2)C(C)C1 (stereo unspecified)
3,18,COc1cnc(Nc2cccc(S(N)(=O)=O)c2)nc1N1CCN(c2ccccc2)CC1C (stereo unspecified)
4,20,Cn1c(-c2ccc3cnccc3c2)nc2ccc(C(=O)NCc3cccc(C(N)=O)c3)cc21
5,18,COc1cnc(Nc2cccc(S(N)(=O)=O)c2)nc1N1CCN(c2ccccc2)CC1

# Test system: HEK293T
# Test: Inhibition of BMP signalling pathway in BMP2-stimulated human HEK293T cells assessed as decrease in SMAD5 phosphorylation at 25 uM preincubated for 30 mins followed by BMP2 stimulation and measured after 15 mins by Western blot analysis
# Type: cell-based
# Settings: time 45.0 min
# Method in brief: (§3)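 HEK293T cells, 3 × 10^5 per well, starved overnight in DMEM with 2 mM glycine and 2% heat-inactivated FBS. Pretreated 30 min with inhibitor, then 5 ng/mL BMP2 for 15 min. Lysed in M-PER with protease inhibitors. Western blot for pSMAD1/5, SMAD1, SMAD5 and GAPDH, quantified by densitometry.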
row,SMILES,inhibition
1,c1ccc2c(-c3cnn4cc(-c5ccc(N6CCNCC6)cc5)cnc34)ccnc2c1,Active
2,COc1cnc(Nc2cccc(S(N)(=O)=O)c2)nc1N1CCN(c2ccccc2)CC1,Active

# Test system: HEK293T
# Test: Inhibition of BMP signalling pathway in BMP2-stimulated human HEK293T cells assessed as decrease in SMAD1 phosphorylation at 25 uM preincubated for 30 mins followed by BMP2 stimulation and measured after 15 mins by Western blot analysis
# Type: cell-based
# Settings: time 45.0 min
# Method in brief: as §3
row,SMILES,inhibition
1,c1ccc2c(-c3cnn4cc(-c5ccc(N6CCNCC6)cc5)cnc34)ccnc2c1,Active
2,COc1cnc(Nc2cccc(S(N)(=O)=O)c2)nc1N1CCN(c2ccccc2)CC1,Active

# Biological target: Activin receptor type-2B (Homo sapiens, UniProt Q13705)
# Test: Inhibition of ACVR2B (unknown origin) by LanthaScreen TR-FRET assay
# Settings: not given
# Method in brief: as §2
# Activin receptor type-2B, sequence (Q13705 whole entry): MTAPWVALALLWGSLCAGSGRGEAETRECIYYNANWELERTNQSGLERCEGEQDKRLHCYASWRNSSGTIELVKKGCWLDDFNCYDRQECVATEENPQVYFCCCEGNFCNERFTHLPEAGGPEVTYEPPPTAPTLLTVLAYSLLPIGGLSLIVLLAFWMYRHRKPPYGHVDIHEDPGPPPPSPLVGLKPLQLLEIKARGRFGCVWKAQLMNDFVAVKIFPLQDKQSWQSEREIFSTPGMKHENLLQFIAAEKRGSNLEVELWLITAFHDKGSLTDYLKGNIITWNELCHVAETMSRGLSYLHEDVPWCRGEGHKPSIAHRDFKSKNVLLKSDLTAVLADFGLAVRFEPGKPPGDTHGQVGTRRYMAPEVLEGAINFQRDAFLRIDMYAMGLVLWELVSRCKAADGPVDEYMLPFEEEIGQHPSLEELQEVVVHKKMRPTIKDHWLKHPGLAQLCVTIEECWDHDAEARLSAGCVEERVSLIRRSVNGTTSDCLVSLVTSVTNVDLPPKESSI
row,IC50 [nM],SMILES
1,9.3,c1ccc2c(-c3cnn4cc(-c5ccc(N6CCNCC6)cc5)cnc34)ccnc2c1

# Biological target: Activin receptor type-2A (Homo sapiens, UniProt P27037)
# Test: Inhibition of ACVR2A (unknown origin) by LanthaScreen TR-FRET assay
# Settings: not given
# Method in brief: as §2
# Activin receptor type-2A, sequence (P27037 whole entry): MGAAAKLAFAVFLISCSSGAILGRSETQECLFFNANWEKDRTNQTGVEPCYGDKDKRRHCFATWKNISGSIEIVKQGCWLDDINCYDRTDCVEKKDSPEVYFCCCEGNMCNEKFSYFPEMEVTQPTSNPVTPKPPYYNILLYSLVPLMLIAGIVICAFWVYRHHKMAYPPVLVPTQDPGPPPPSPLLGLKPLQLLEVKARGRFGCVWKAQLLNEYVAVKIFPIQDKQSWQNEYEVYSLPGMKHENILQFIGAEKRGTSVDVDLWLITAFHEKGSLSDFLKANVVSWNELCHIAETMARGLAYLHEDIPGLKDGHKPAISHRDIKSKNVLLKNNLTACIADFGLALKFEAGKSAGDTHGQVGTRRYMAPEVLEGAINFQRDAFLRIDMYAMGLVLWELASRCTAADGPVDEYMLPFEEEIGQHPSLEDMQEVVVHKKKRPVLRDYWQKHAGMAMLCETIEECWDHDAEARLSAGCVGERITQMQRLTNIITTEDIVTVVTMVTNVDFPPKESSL
row,IC50 [nM],SMILES
1,9.3,c1ccc2c(-c3cnn4cc(-c5ccc(N6CCNCC6)cc5)cnc34)ccnc2c1
